Laboratory results: ChEMBL document CHEMBL3351255, “Synthesis of dihydroresveratrol glycosides and evaluation of their activity against melanogenesis in B16F0 melanoma cells” (Eur J Med Chem, 2014)

Key:
B16-F10 = assay: Potency index, ratio of kojic acid to test compound for inhibition of melanogenesis in mouse B16F10 cells; assay type: functional
[1] = Toxicity in mouse B16F10 cells assessed as protein content at 25.5 uM incubated for 72 hrs by BCA protein assay; assay type: cell-based
Procedure, shortened: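 Treatment was the same as above: B16F0 cells in DMEM with 5% FBS plus sample in ethanol, with medium and sample renewed after 72 h and cells harvested by trypsin 72 h later. Total cellular protein in the pelleted cells was measured by bicinchoninic acid (BCA) assay and expressed as % of negative control.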

[2] = Toxicity in mouse B16F10 cells assessed as cell viability at 25.5 uM incubated for 72 hrs by BCA protein assay; assay type: cell-based; conditions: read-out: Activity
B16-F0 = assay: Effect on melanogenesis in mouse B16F0 cells assessed as melanin content at 1 mM incubated for 72 hrs; conditions: B16-F0, 72 h

| SMILES | Ratio (B16-F10) | Activity [1] [%] | viability at 72 h, 25.5 µM [2] [%] | melanin content at 1000 µM (B16-F0) [%] |
| --- | --- | --- | --- | --- |
| C=CC/C=C\C/C=C\CCCCCCCc1cc(O)cc(O)c1 | 40 | 98 | 102 |  |
| O=c1cc(CO)occ1O [KOJIC ACID] |  |  |  | 79 |
